The text below walks through data of ChEMBL document CHEMBL1122666, “Bile acids with a cyclopropyl-containing side chain. 1. Preparation and properties of 3 alpha, 7 beta-dihydroxy-22,23-methylene-5 beta-cholan-24-oic acid” (J Med Chem, 1984).

In brackets after ≈: the same amount, converted by molar mass.

The nature of data set [1]: Compound was evaluated for physico-chemical property of Water solubility (bile acid) at 25 degree C. Type of data set: ADME. An outline of the steps:
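For solubility, solutions were held for 1 month, filtered through 0.22 µm, and methanol was added to prevent crystallization. Dissolved bile acid was quantified enzymatically with 3α-hydroxysteroid dehydrogenase.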

The nature of data set [2]: Compound was evaluated for physico-chemical property of Critical micellar concentration (CMC). Type of data set: ADME. An outline of the steps: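 For the CMC, sodium salt solutions from 0.1 to 100 mmol were adjusted to pH 8.00 with NaOH and rotated for 1 day at room temperature in the dark with excess Azulene or Orange OT dye. After 0.22-µm filtration, absorbance was read at 580 or 490 nm and plotted against bile salt concentration. Values are mean ± SD of five determinations.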

Data set [3] in a line: Compound was evaluated for physico-chemical property of Constant, pKa. In kind it is physicochemical.
Data set [4] is filed under the species Rattus norvegicus. In words: Compound was evaluated for Bile flow. Type of data set: functional. A digest of the protocol: (§1)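 Male Sprague–Dawley rats (300-330 g) were anesthetized with ethyl carbamate and the bile was collected. Bile acids were given i.v. as sodium salts via the femoral vein at 50 mg per animal, five rats per group, and bile was sampled at 15-min intervals. Flow volume and bile acid, cholesterol and phospholipid concentrations were measured by enzymatic assays. Controls were five rats; values are mean ± SD.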

The species named for data set [5] is Rattus norvegicus. In words: Compound was evaluated for Percent hepatic uptake. In kind it is functional. An outline of the steps: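 Single-pass isolated perfused rat liver; perfusate Krebs-Ringer bicarbonate pH 7.4 with glucose and 3% w/v fatty-acid-free bovine serum albumin, Evans blue (1 mg/g liver) as flow/recovery marker. 200 μL of 10-µmol/L bile acid injected; outflow collected at 10-s intervals, bile acid measured enzymatically (3α-hydroxysteroid dehydrogenase), Evans blue at 610 nm. Outflow corrected for Evans blue; uptake = 100% − outflow.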

For data set [6], the species on record is Rattus norvegicus. In words: Compound was evaluated for Bile acid secretion. In kind it is functional. A digest of the protocol: as §1
The species named for data set [7] is Rattus norvegicus. In words: Compound was evaluated for Phospholipid secretion. Type of data set: functional. An outline of the steps: as §1
The species entered for data set [8] is Rattus norvegicus. In words: Compound was evaluated for Cholesterol secretion. In kind it is functional. An outline of the steps:
as §1

Data set [9] has as its target Serum albumin (Homo sapiens) (UniProt P02768). In words: Compound was evaluated for Albumin affinity constant.

For orientation: solubility means how much of the substance goes into solution per volume. A high value points to a readily soluble substance. Broadly, the pKa is the negative logarithm of the acid dissociation constant. A lower pKa goes with a group that gives up its proton readily. In [1], `CC(C1CC1C(=O)O)C1CC[C@H]2[C@@H]3[C@@H](O)CC4C[C@H](O)CCC4(C)[C@H]3CCC12C` (some centres not stated) gave a solubility of 11.8 µM (≈ 4.77 µg/mL). Besides, the CMC in [2] was found to be 15.5 mM. The compound also displayed a pKa in data set [3] of 5.01. Further, the Bile flow in the data set filed under Rattus norvegicus [4] amounted to 1.68 mL/h. This compound also gave an Intake in the data set filed under Rattus norvegicus [5] of 46%. Further, the Secretion in the data set listed under Rattus norvegicus [6] was found to be 97 µM/h/kg; in the data set listed under Rattus norvegicus [7], 9.5 µM/h/kg; in the data set listed under Rattus norvegicus [8] it was 2.7 µM/h/kg. Besides, in [9], the Affinity constant was 68000 l M-1.
In data set [1], `C[C@H](CCC(=O)O)[C@H]1CC[C@H]2[C@@H]3[C@@H](O)C[C@@H]4C[C@H](O)CC[C@]4(C)[C@H]3CC[C@]12C` [URSODIOL] had a solubility of 9 µM (≈ 3.53 µg/mL). The CMC in [2] amounted to 19 mM. In data set [3], this compound displayed a pKa of 5.08. This compound also registered a Bile flow in the data set filed under Rattus norvegicus [4] of 1.08 mL/h. This compound also registered an Intake in the data set listed under Rattus norvegicus [5] of 50%. Besides, the Secretion is 98 µM/h/kg in the data set listed under Rattus norvegicus [6], 6.47 µM/h/kg in the data set filed under Rattus norvegicus [7] and 2.12 µM/h/kg in the data set listed under Rattus norvegicus [8].
